# Results taken from the RNAGym collection of RNA variant scans (doi:10.1126/science.aae0568).
# This sample holds only a part of the variants without activity.
# B1: tRNA (parent)
# chain: GUUCCGUUGGCGUAAUGGUAACGCGUCUCCCUCCUAAGGAGAAGACUGCGGGUUCGAGUCCCGUACGGAACG
# Variants of: B1
# Test: yeast fitness relative to wild type (ratio to wild type); higher = fitter; tRNA-Arg(CCU), competitive growth, 37 C, YPD
# Outline: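 Amplicons of the tRNA-Arg(CCU) gene were sequenced, 100-nucleotide paired-end, from the start population and from each end population of a pooled yeast competition. The competition, in six parallel replicates, lasted 24 hours in YPD at 37°C. Fitness relative to wild type was calculated from changes in genotype frequencies. Genotypes had to have ≥ 100 starting reads, and estimates < 0.5 were set to 0.5.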
row,Variant,yeast fitness
1,U19G U47G G58C,≤ 0.5
2,A20C C22U C29G G41C C49G U53A,≤ 0.5
3,U19G C22U C31U A40U A65C G68A,≤ 0.5
4,A20C A40U G48A C61A G68A,≤ 0.5
5,U19G C30A C49U,0.602
6,A20C A21G U64G,0.558
7,U19C U32C A40C G41A,0.674
8,U19G C30U C62G,0.603
9,U19G A70G,0.847
10,A20C C22U C34U U35G,≤ 0.5
11,A20C A40G A42U G50A G51C A70C,0.563
12,A20C A21C G39A U53A,≤ 0.5
13,A20C A21G A45U,0.91
14,A20C C29G C31U A57U,≤ 0.5
15,U19G G23A U35G,≤ 0.5
16,U19G C30A A45U G58C A69U,≤ 0.5
17,U19C G52C U64A,≤ 0.5
18,A20C C31U A40G G52C C62A A65G,≤ 0.5
19,U19G C29A,0.56
20,A20C C24A C29U G63C,≤ 0.5
21,A20C A40G G52C,≤ 0.5
22,A20C C24U U47A G67C,≤ 0.5
23,U19C U53A,0.689
24,A20C C33A A40C,0.7

row,Variant,yeast fitness
1,U19G G56A G67U,≤ 0.5
2,U19C U53C U54A,≤ 0.5
3,A20C C61U A69C A70C,≤ 0.5
4,A20C C31G G58C,0.92
5,U19C U28C G67C,0.638
6,U19G A20U G67A,0.743
7,U19G U26C C29G A57U A69U A70C,≤ 0.5
8,A20C A21U G41A,≤ 0.5
9,A20C C30A,0.746
10,A20C C30U C33G A40G,0.537
11,U19C G52C,0.562
12,U19C G52A,0.78
13,U19C U32C U64A,0.501
14,A20C A37U U59G C66A,0.656
15,A20C C29U U54C,≤ 0.5
16,A20C C30G C60A,≤ 0.5
17,U19G U53A,0.506
18,U19G C29U A40C C60G C62A A65G,0.525
19,A20C C33U G38C,≤ 0.5
20,A20C C27U C62U,0.731
21,A20C C33A A65U,≤ 0.5
22,U19G G50A G51C C55G C61U,≤ 0.5
23,U19G C55G,0.651
24,U19C U53C G56A,0.622

row,Variant,yeast fitness
1,A20C C29G A69C,0.539
2,A20C C55G A65G,0.53
3,A20C C34G A43C C62U G68C,≤ 0.5
4,A20C C31A A70U,≤ 0.5
5,A20C A37C U53C G63C,≤ 0.5
6,A20C A36C A45C,0.592
7,A20C C34A,0.674
8,A20C A21U C27G U35G,0.521
9,A20C C55U A70C,0.612
10,U19G C22U C30U C31U A40U G67A,≤ 0.5
11,U19G A21U C33A C49A,≤ 0.5
12,A20C C24U A42C C55G,≤ 0.5
13,A20C C27U U59G,0.582
14,U19G A20U C30U G48A,0.577
15,A20C C31A G39C C49U,≤ 0.5
16,A20C C29U C34A C46A G50A A57U C66U,≤ 0.5
17,A20C C24A C29G C34G G56A A65G A69C,0.856
18,A20C A42C,0.603
19,A20C C46U,1.13
20,A20C C46A G68A,0.875
21,A20C C24U C66U,≤ 0.5
22,U19G U32A,0.735
23,U19G U32C,1.04
24,A20C A43U G56A,0.656

row,Variant,yeast fitness
1,A20C C24G G39C G68C,≤ 0.5
2,A20C C24G G56A C62A,≤ 0.5
3,A20C A21G A70C,0.803
4,A20C A43G,1.01
5,A20C A43U,0.829
6,A20C A21G C24U U26C,≤ 0.5
7,U19G C49U C60A C66G,≤ 0.5
8,A20C A36G U47C,0.658
9,A20C A45C G63C G67A,≤ 0.5
10,U19G C29U C49U,≤ 0.5
11,A20C C24A A36C G48C,≤ 0.5
12,A20C C27G C49A,≤ 0.5
13,U19G G41U,0.691
14,U19G G41C,0.622
15,U19C G67C,0.931
16,U19C G67U,1.07
17,U19C G67A,1
18,A20C C22U A40U,≤ 0.5
19,U19C G68A,0.878
20,A20C C34U U47G C60U C62G,≤ 0.5
21,A20C C49G C62U,≤ 0.5
22,A20C C29G A57U,≤ 0.5
23,A20C C22U U26C C46G C49U A69C,≤ 0.5
24,A20C C27U A45U,0.636

row,Variant,yeast fitness
1,A20C A40C,0.788
2,A20C A40U,0.855
3,A20C A40G A42U G50A G51C,≤ 0.5
4,A20C C22G C33A U59C,≤ 0.5
5,U19G U35C A40U,≤ 0.5
6,A20C C30U C66U,≤ 0.5
7,A20C C22G C34G G44A A65U,0.569
8,A20C A21C,0.608
9,A20C C30A C33U C34U C49A,0.733
10,U19G A43C C49U U53C C55G,≤ 0.5
11,U19G A40G C49A,≤ 0.5
12,A20C A21U C27G A42U,≤ 0.5
13,A20C C33G U59C,0.685
14,A20C C27G A57C,≤ 0.5
15,A20C A36G A45U A65G,0.614
16,U19G A20C U26C G41A C62G,≤ 0.5
17,A20C A37C A43G C61U,≤ 0.5
18,U19G A20C U26C U28C,≤ 0.5
19,A20C A40U C61A G68A,0.574
20,U19G C31A G39C C62G G68A,≤ 0.5
21,A20C C29U A37G,0.753
22,A20C A43U G48C,0.615
23,A20C C24G A69U,≤ 0.5
24,A20C C29U C31G U32A C33A U53C,≤ 0.5

row,Variant,yeast fitness
1,A20C A21G C24U,0.647
2,A20C C22G C33A A42C C61U,≤ 0.5
3,A20C C29U C49G G58A,≤ 0.5
4,A20C C34G A43C G56A C61U,0.705
5,U19G A43U A70C,0.716
6,U19G C29A U54A,≤ 0.5
7,U19G A43C U53C C55G A70U,≤ 0.5
8,A20C A21C C30G G39C A42G,0.631
9,U19G C27U A37G U47C,≤ 0.5
10,A20C C30U C31U A45C A57U C66G,≤ 0.5
11,A20C C66A,0.697
12,U19G G44A,0.953
13,A20C A40U C60G A65C,≤ 0.5
14,A20C C34A A37G C46A G63C A69C,≤ 0.5
15,A20C A42U A45G,0.77
16,U19G C22G A36C A57G C60A C66G,≤ 0.5
17,U19C U47C,0.905
18,U19C U47A,0.896
19,A20C C30G U35C C60A,≤ 0.5
20,U19G U47C,0.972
21,A20C A37U,0.817
22,A20C A37G,0.704
23,U19C U32G,0.655
24,A20C A21U C27G A42U A70G,≤ 0.5

row,Variant,yeast fitness
1,A20C C60U,0.742
2,A20C C60G,0.591
3,U19G C29U A40C,0.52
4,U19G A42U C46U,0.569
5,U19G A20U C27G C66U,≤ 0.5
6,A20C C24U A42U U59C C62U,≤ 0.5
7,A20C C22U,0.729
8,A20C C22U C33U,0.542
9,A20C C22U C34U U35G U47C A65C,≤ 0.5
10,A20C C24G C27U C31G A65C,≤ 0.5
11,A20C A37G C49G U53A C60U,0.527
12,U19G C34U G68C,0.591
13,U19G A37G C66U A69U,0.691
14,A20C C29G A57U A70C,≤ 0.5
15,A20C C34G A42G,0.922
16,U19G C31A U35A C55G G58C,0.519
17,A20C A21G C46U C60G,≤ 0.5
18,U19G C27G C34A A42U,≤ 0.5
19,A20C A21G G56C C66U,≤ 0.5
20,A20C C22U A43U A69C,≤ 0.5
21,A20C A45U A69U,0.773
22,U19G G44A G48A G50C,≤ 0.5
23,U19G A37G A57G A70U,≤ 0.5
